ChEMBL document CHEMBL4513216, “Probing the Open Global Health Chemical Diversity Library for Multistage-Active Starting Points for Next-Generation Antimalarials” (ACS Infect Dis, 2020)

experiment: Toxicity liver stage against HepG2, at 10uM; type: cell-based; design: test concentration 10 uM, cell line HepG2-A16-CD81EGFP; conditions: human, HepG2-A16-CD81EGFP cells; read-out: INHIBITION
Outline: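 Uninfected HepG2-A16-CD81EGFP cells, 3 × 10^3 per well, 1536-well, plated on prespotted compound at 10 μM final, parasite-free screening media added to match infected plates; puromycin 10 μM positive, DMSO 0.5% negative; run in parallel with 48 h PbLuc assay at 37 °C, 5% CO2; viability by CellTiter-Glo luminescence, normalized to controls.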

Structure (SMILES) | cytotoxicity at 10 µM
Cc1ccc(NC(=O)c2cc(S(=O)(=O)N3CCCCC3)c[nH]2)cc1F | 1.26%
COCCN(CCOC)Cc1c(C)nc2ccccc2c1O | 2.08%
CC(C)(C)C(=O)NC[C@H]1Cn2c(-c3ccccc3)cnc2CO1 | -3.69%
CN1CCN(C(=O)c2cc3occc3n2Cc2ccccc2F)CC1 | 1.14%
Cc1n[nH]c2nc(-c3ccccc3O)cc(C(=O)O)c12 | -1.55%
COC(=O)c1ccc(C2SCC(=O)Nc3c2cnn3C2CCCC2)cc1 (stereo not drawn) | 1.9%
COc1ccc(C(=O)NCC(c2cccn2C)N2CCN(C)CC2)cc1 (stereo not drawn) | 8.19%
O=C(O)c1ncccc1N1CCCCC1 | 4.19%
CN1CCCCC12CCN(c1nncs1)C2 (stereo not drawn) | 7.1%
O=C(c1ncn2c1CNS(=O)(=O)c1ccccc1-2)N1CCCCC1 | 9.52%
Cc1cnc(N2CCC3(CC2)CC3CNC(=O)N(C)C)nc1 (stereo not drawn) | 8.82%
COCC1CN(Cc2ccoc2)Cc2cn(C)nc21 (stereo not drawn) | 7.55%
CO[C@H]1CCN(S(=O)(=O)c2cn(C)cn2)[C@H]1Cc1ccncc1 | 9.43%
CN(C)C(=O)N1CCN(C)c2ncccc2C1 | -4.14%
O=C1COc2ccc(S(=O)(=O)NC3CC3)c3c2N1CCC3 | -16.7%
CCN(CC)C(=O)c1nnsc1-c1ccccc1 | 1.88%
CC(C)NC(=O)[C@@H]1CN(C(=O)C2CC2)C[C@]12Cc1ccccc1C(=O)N2 | 1.48%
CN(C)c1ncc(I)c(C2CCCN2S(C)(=O)=O)n1 (stereo not drawn) | 3.8%
Cc1ccc(CC(=O)N2CCOC(c3ncc(CN(C)C)[nH]3)C2)s1 (stereo not drawn) | -3.47%
Cc1nn(C)cc1-c1cc(C(=O)N2CCc3ncc(Cl)cc3C2)on1 | -4.96%
CC(C)N1CCCC1c1cc(CCO)[nH]n1 (stereo not drawn) | 0.895%
Cc1noc(C)c1CCC(=O)N[C@@H]1CC[C@@H](Oc2cccnc2)[C@@H]1O | -2.62%
Cc1ccc(S(=O)(=O)N[C@H](CO)C(C)C)cc1N(C)C | -5.53%

Structure (SMILES) | cytotoxicity at 10 µM
CC(C)N(C(=O)c1ccnc(OCC(F)(F)F)c1)c1cccnc1 | 8.05%
Cc1nc2cc(NCc3cnn(C)c3)ccc2n1C | 13.1%
N#Cc1cccc(CN2CCCC2Cn2cncn2)c1 (stereo not drawn) | 3.15%
CC(C)c1noc(CCNC(=O)NCC2COc3ccccc3O2)n1 (stereo not drawn) | 1.03%
COC(=O)c1ccc(N(C(=O)c2ccncc2)C(C)C)c(C)c1 | 0.503%
Cc1noc(CCCC(=O)NCCc2cc3ccccc3[nH]2)n1 | 1.38%
CC(NCc1ccccc1CN1CCCC1=O)c1ccc(C#N)cc1 (stereo not drawn) | 3.09%
Cc1ccc(CN2CCOC(C)(c3cnn(C)c3)C2)cc1 (stereo not drawn) | -4.16%
COC(=O)c1ccc(Cn2nc(C)cc2C)c(OC)c1 | 10.7%
N#Cc1ccc(SCCOCCO)c(Cl)c1 | 2.68%
CCOc1ccnc(N2CCN(CCOC)CC2)n1 | 4.49%
COCCS(=O)(=O)NC(=O)c1nnn(-c2ccc(F)cc2)c1C1CC1 | 0.188%
O=C(NCc1ccc(CN2CCCCC2)cc1)Nc1cccnc1 | 74.5%
COc1cc(C)nc(N2CCN(C(=O)CCc3ccncc3)CC2)n1 | -5%
O=C(CCC(=O)N1CCCC1c1ccsc1)N1CCOCC1 (stereo not drawn) | -10.2%
COc1c(C2CCCN2C(=O)c2ccco2)c(C)nn1C (stereo not drawn) | -1.68%
CCCN(C(=O)c1cnns1)C1CCCN(Cc2ccccc2)C1 (stereo not drawn) | -4.35%
Cc1cc(N)nc(SC2CCN(c3ccccc3)C2=O)n1 (stereo not drawn) | -0.572%
Cc1ccc2c(c1)CCCN2C(=O)c1cncc(Br)c1 | -8.79%
Cc1nc(NC(=O)N[C@H](CO)c2ccccc2)sc1C | -7.32%
COC(=O)c1ccc(OCCn2cnc(C#N)n2)cc1 | -2.01%
CN1CCN(C)C(CNc2c(C#N)cnc3ccc(Cl)cc23)C1 (stereo not drawn) | -4.58%
Cc1nc(S(=O)(=O)CCn2cccn2)n(C2CCCCC2)c1C | -5.58%

Structure (SMILES) | cytotoxicity at 10 µM
COc1cccc(CNc2nnc(C(C)(C)C)o2)c1OC | -0.508%
CC(NC1(CNC(=O)Cn2cccn2)CCOCC1)c1ccccc1 (stereo not drawn) | -3.07%
OC(CN(Cc1ccccc1)Cc1ccncc1)c1cccs1 (stereo not drawn) | -3.65%
COc1ccc(C(=O)NS(=O)(=O)c2cncc(Br)c2)cc1OC | 4.36%
CC(NC(=O)CCCOc1ccccc1Cl)c1ccncc1 (stereo not drawn) | -13%
CCC(NC1CCN(C(=O)c2ccccc2)CC1)c1cccs1 (stereo not drawn) | -2.62%
Cc1nn(C)c2ncnc(NCC(O)CN3CCCCC3)c12 (stereo not drawn) | 1.2%
CC(=O)N1CCOC(Cc2cccc(C(F)(F)F)c2)C1 (stereo not drawn) | -6.64%
CC(C)CN1CC2(CCN(C(=O)C(O)c3ccccc3Cl)CC2)CC1=O (stereo not drawn) | 6.89%
CN(CC1(O)CCCN(Cc2cccc(F)c2F)C1=O)C1CCCCC1 (stereo not drawn) | -11.1%
Cc1ccsc1[C@@H]1CCN(C(=O)CCC(=O)c2ccccc2)C[C@H]1O | 3.52%
O=c1[nH]c2cc3c(cc2cc1CN1CCCC1c1ccccn1)OCO3 (stereo not drawn) | -4.5%
CCn1c(C)nnc1SCCn1cc(-c2ncc[nH]2)nn1 | -6.99%
CCOCC(=O)N1Cc2cnc(-c3ccccc3)nc2C1 | -1.08%
CN(CCC1CCCCO1)c1nncc(-c2ccccc2)n1 (stereo not drawn) | 1.37%
CCc1ccc2nc(-c3cnn(C)c3)cc(C(=O)N3CCCC3)c2c1 | 0.753%
CCc1ncc(S(C)(=O)=O)c(C2CCCNC2)n1 (stereo not drawn) | -14.2%
C[C@@H]1CN(CCCOc2ccc(F)cc2)CC[C@@]1(O)C1CCOCC1 | -8.01%
COCCNS(=O)(=O)c1cccc2c1CN(C(=O)c1cc(C)on1)CC2 | 1.63%
Cc1c(C(C)N)cnn1-c1cccc2ccccc12 (stereo not drawn) | 10.7%
CCc1oc(C(=O)NC(C)c2ncn[nH]2)cc1CN1CCCC1 (stereo not drawn) | -5.92%
COCCn1ccnc1C1CCN(C(=O)CSc2nnc(C)o2)CC1 | -11.5%
CC1CCCCN1C1CN(c2nc(C3CCCC3)nc3c2cnn3C)C1 (stereo not drawn) | -0.699%

Structure (SMILES) | cytotoxicity at 10 µM
O=C(O)C(c1ccc2c(c1)OCCO2)N1CCC(N2CCSCC2)CC1 (stereo not drawn) | -1.1%
O=C(c1ccccc1-c1nc[nH]n1)N1CCOC(C(F)(F)F)C1 (stereo not drawn) | -0.359%
Cc1ccc(Cl)c(CN2CCC3(CC2)C(C(=O)O)CC(=O)N3C)c1F (stereo not drawn) | 2.64%
O=C(NCCN1CCCCCC1)c1coc(COc2ccc(F)cc2)n1 | -4.07%
Cc1nc(C)n(C2CCCN(C(=O)CCOCC(C)C)C2)n1 (stereo not drawn) | -0.734%
Cc1nc(-c2ccccc2)n(CC(=O)NC2CCCC2)n1 | -0.248%
COc1ccccc1CNC(=O)CNCCn1cc(C)cn1 | -1.9%
O=C(CN1C=Nc2ccccc2S1(=O)=O)NCc1ccccc1 | -3.95%
Cc1ccc(C(=O)NC2CCN(CC(=O)N(C)c3ccccc3)CC2)o1 | -3.73%
Cc1cnc2c(S(=O)(=O)NCC3CC3)cccc2c1 | -2.87%
CCc1ncc2c(n1)CN(CC(=O)Nc1ccncc1)CC2 | 0.0264%
Cc1nccn1C1CCCN(C(=O)c2ccc3nnc(C)n3c2)C1 (stereo not drawn) | 2.01%
CS(=O)(=O)NCCC(=O)Nc1cnn(-c2ccccc2Cl)c1 | -0.0414%
O=C(CN1CCCC1c1noc(C2CC2)n1)NCCc1ccsc1 (stereo not drawn) | 2.82%
Cc1ccc(NC2CCN(C(=O)CCc3c(C)noc3C)CC2)nn1 | -11.4%
Cc1nc(CN2CCC(N(C)Cc3nnc(C4CC4)n3C)C2)cs1 (stereo not drawn) | -10.7%
Cc1nn(C)c(Cl)c1C1CCCN1C(=O)c1ccc2c(c1)COC2 (stereo not drawn) | -16.1%
COc1ccccc1CNC(C)c1ccc2[nH]c(=O)[nH]c2c1 (stereo not drawn) | -18%
CCc1nc2n(n1)CC(NCCC(=O)Nc1cc(C)on1)CC2 (stereo not drawn) | -10%
N#Cc1ccc(OCC(O)CN2CCC(c3ccn[nH]3)CC2)cc1 (stereo not drawn) | -3.33%
COCCOc1cccc(CNCC2CN(C)CCO2)c1 (stereo not drawn) | -14.8%
Fc1cccc(-c2nc(CN3CCCC3Cn3cncn3)co2)c1 (stereo not drawn) | -5.61%
O=C(NCc1cccnc1N1CCCCC1)c1cccs1 | -4.43%

Structure (SMILES) | cytotoxicity at 10 µM
O=C(NCc1cc[nH]n1)NCC(O)c1ccccc1F (stereo not drawn) | -17.1%
CC(Cn1ccnc1)NC(=O)N(C)Cc1ccc2c(c1)OCO2 (stereo not drawn) | -16.1%
COCCN1CCN(Cc2cccc(C(=O)N(C)C)c2)CC1 | -6.79%
O=C(CN1CCCC(Cn2cncn2)C1)NCCCc1ccccc1 (stereo not drawn) | -10.7%
Cc1ccccc1-c1noc(CN2CCc3nn(C)c(=O)cc3C2)n1 | -12.5%
CCOc1c(Cl)cc(/C=C/c2ncc(C(=O)O)s2)cc1OC | 3.91%
O=C(COCc1ccccc1)N1CCCC1c1noc(C2CC2)n1 (stereo not drawn) | -1.98%
Cc1nc(C2CCCN2C(=O)COCc2ccccc2)no1 (stereo not drawn) | -2.66%
O=C(COc1cccc(Cl)c1)N1CCOCC1c1ncon1 (stereo not drawn) | -12.3%
Cc1csc(N2CCCN(C(=O)CCNc3ncccn3)CC2)n1 | -10.5%
CC(C)(C)OC(=O)NCCNC(=O)c1ccc(-c2ccco2)[nH]c1=O | -13.1%
O=C(c1ccc2c(c1)OCCCO2)N1CCCC(n2cccn2)C1 (stereo not drawn) | -15.6%
CC(NC(=O)Nc1cccnc1N1CCCC1)c1ccncc1 (stereo not drawn) | -19.3%
Cc1ccc(N2CCCC(NCc3ccc4c(c3)CCO4)C2)nn1 (stereo not drawn) | -16.1%
N#CCc1ccc(OCC(=O)N2CCCC(n3cccn3)C2)cc1 (stereo not drawn) | -4%
Cc1noc(C(C)C)c1C(=O)NCC(c1ccsc1)N(C)C (stereo not drawn) | -5.18%
CO[C@@H]1CCN(Cc2cnn(C)c2)[C@@H]2CN(Cc3ccco3)C[C@@H]21 | -12.5%
O=C(O)[C@]12CCCN(Cc3ccoc3)C[C@H]1CN(c1ncccn1)C2 | 7.37%
COCCN1CCO[C@@H]2CN(C(=O)NCc3ccccc3)CC[C@@H]2C1 | 3.23%
CN1CCC2(CCN(Cc3nccs3)CC2)C1=O | -3.03%
COc1cccc(C(=O)N2C[C@@H]3CC[C@H]2CN(Cc2cscn2)C3)c1 | 1.5%
